Results as given in ChEMBL document CHEMBL2177067 (J Med Chem, 2012).
Values after ≈ are worked out from the molar mass of the structure shown.

Tests used:
[1] = Inhibition of Staphylococcus aureus ATCC 25923 replicative DnaB helicase-mediated ATP-dependent dissociation of Hel-5'FAM:Hel-3'BHQ by FRET assay
How it was run: (§1)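 Unwinding was read by FRET as helicase-driven, ATP-dependent dissociation of annealed Hel-5′FAM and Hel-3′BHQ oligonucleotides, one fluorescent and the other quencher-labelled. The replicative helicases were prepared as described earlier.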

[2] = target: T1, Replicative DNA helicase (Bacillus anthracis, UniProt A0A6L8Q2B7); assay: Inhibition of Bacillus anthracis Sterne 34F2 replicative DNA helicase-mediated ATP-dependent dissociation of Hel-5'FAM:Hel-3'BHQ by FRET assay; parameters: species or system Bacillus anthracis str. Sterne; how it was run: as §1
T1 sequence (A0A6L8Q2B7 whole entry): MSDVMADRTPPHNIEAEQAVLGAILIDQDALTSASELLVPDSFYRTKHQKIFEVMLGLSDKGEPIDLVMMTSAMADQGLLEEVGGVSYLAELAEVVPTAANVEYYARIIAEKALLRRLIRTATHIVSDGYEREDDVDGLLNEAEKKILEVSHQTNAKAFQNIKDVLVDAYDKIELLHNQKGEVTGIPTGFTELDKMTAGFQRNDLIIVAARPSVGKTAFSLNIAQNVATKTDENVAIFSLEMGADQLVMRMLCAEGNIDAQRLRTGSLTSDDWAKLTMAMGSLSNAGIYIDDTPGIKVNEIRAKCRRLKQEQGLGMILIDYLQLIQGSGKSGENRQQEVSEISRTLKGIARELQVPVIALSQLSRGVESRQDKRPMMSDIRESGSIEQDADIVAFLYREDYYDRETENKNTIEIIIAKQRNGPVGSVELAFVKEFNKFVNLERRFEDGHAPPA

[3] = tested on: Staphylococcus aureus; assay: Antibacterial activity against Staphylococcus aureus ATCC 25923 by broth microdilution method; assay type: functional
[4] = tested on: Bacillus anthracis; assay: Antibacterial activity against Bacillus anthracis by broth microdilution method; assay type: functional
[5] = tested on: HeLa; assay: Cytotoxicity against human HeLa cells by MTS assay; assay type: cell-based
[6] = Selectivity index, ratio of CC50 for human HeLa cells to MIC for Staphylococcus aureus ATCC 25923; assay type: functional
How it was run: (§2)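 Selectivity index is HeLa CC50 (MTS assay) divided by the bacterial MIC.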

[7] = Selectivity index, ratio of CC50 for human HeLa cells to MIC for Bacillus anthracis; assay type: functional; how it was run: as §2

| Structure (SMILES) | IC50 [1] [µM] | IC50 [2] [µM] | MIC [3] [µM] | MIC [4] [µM] | CC50 [5] [µM] | Selectivity Index [6] | Selectivity Index [7] |
| --- | --- | --- | --- | --- | --- | --- | --- |
| Cc1c(CCC(=O)O)c(=O)oc2c(C)c(OCc3ccncc3)ccc12 | > 100 | > 100 |  |  |  |  |  |
| CNC(=O)CCc1c(C)c2ccc(OCc3ccc(-c4ccc(Cl)cc4)cc3)c(C)c2oc1=O | 38 | > 100 | > 100 | > 100 | 90.7 | 0.91 | 0.91 |
| Cc1c(CCC(=O)O)c(=O)oc2c(C)c(OCc3cccc(-c4ccccc4)c3)ccc12 | 6 | 7.5 | 20 (≈ 8.57 µg/mL) | 0.625 (≈ 0.268 µg/mL) | 5.6 | 0.3 | 9 |
| Cc1c(CCC(=O)O)c(=O)oc2cc(OCc3ccc(-c4ccccc4)cc3)ccc12 | 6 | 9.7 | 3.12 (≈ 1.3 µg/mL) | 2.5 (≈ 1.04 µg/mL) | 21.2 | 6.8 | 8.5 |
| C#CCOc1ccc2c(C)c(CCC(=O)O)c(=O)oc2c1C | > 100 | > 100 |  |  |  |  |  |
| Cc1c(CCC(=O)O)c(=O)oc2c(C)c(OCc3ccccc3)ccc12 | 60 | 85 |  |  |  |  |  |
| Cc1c(CCC(=O)O)c(=O)oc2c(C)c(OCc3ccc(-c4ccccc4C#N)cc3)ccc12 | 4.6 | 3.8 | 2.5 (≈ 1.13 µg/mL) | 1.25 (≈ 0.567 µg/mL) | 19.5 | 7.8 | 15.6 |
| CC(=O)NCCNC(=O)CCc1c(C)c2ccc(OCc3ccc(-c4ccccc4)cc3)c(C)c2oc1=O | > 100 | > 100 |  |  |  |  |  |
| Cc1c(CCC(=O)O)c(=O)oc2c(C)c(OCc3cccc4ccccc34)ccc12 |  |  | > 100 | 65 (≈ 26.2 µg/mL) |  | <0.06 | 0.09 |
| Cc1c(CCC(=O)O)c(=O)oc2cc(OCc3cccc(-c4ccccc4)c3)ccc12 |  | 15 | 10 (≈ 4.14 µg/mL) | 2.5 (≈ 1.04 µg/mL) | 10.1 | 1 | 4 |
| Cc1c(CCC(=O)O)c(=O)oc2c(C)c(OCc3ccc(-c4ccc(F)cc4F)cc3)ccc12 | 4.9 | 9 | > 100 | > 100 |  |  |  |
| Cc1c(CCC(=O)O)c(=O)oc2c(C)c(OCc3ccc(-c4ccc(F)cc4)cc3)ccc12 | 3.7 | 5.1 | 3 (≈ 1.34 µg/mL) | < 0.8 | 19.2 | 6.4 | >24 |
| CCc1c(OCc2ccc(-c3ccccc3)cc2)ccc2c(C)c(CCC(=O)O)c(=O)oc12 |  | 2 | 5 (≈ 2.21 µg/mL) | 1.25 (≈ 0.553 µg/mL) | 42 | 8.4 | 34 |
| Cc1c(CCC(=O)O)c(=O)oc2c(C)c(OCc3ccc4ccc(Cl)cc4n3)ccc12 | 50 | 56 |  |  |  |  |  |
| Cc1c(CCC(=O)O)c(=O)oc2c(C)c(OCc3nccc4ccccc34)ccc12 | > 100 | > 100 |  |  |  |  |  |
| C=CCOc1ccc2c(C)c(CCC(=O)O)c(=O)oc2c1C | > 100 | > 100 |  |  |  |  |  |
| Cc1c(CCC(=O)O)c(=O)oc2cc(OCc3ccc4ccc(Cl)cc4n3)ccc12 | 70 | > 100 |  |  |  |  |  |
| Cc1c(CCC(=O)O)c(=O)oc2c(C)c(OCc3ccccc3-c3ccccc3)ccc12 | 9 | 10.2 | 10 (≈ 4.28 µg/mL) | 2.5 (≈ 1.07 µg/mL) | 4.4 | 0.4 | 1.8 |
| Cc1c(CCC(=O)O)c(=O)oc2cc(OCc3ccccc3-c3ccccc3)ccc12 | 12 | 19 | 12.5 (≈ 5.18 µg/mL) | 5 (≈ 2.07 µg/mL) | 7.8 | 0.6 | 1.6 |
| Cc1c(CCC(=O)NCCN(C)C)c(=O)oc2c(C)c(OCc3ccc(-c4ccccc4)cc3)ccc12 | 1.7 | 1.8 | 5 (≈ 2.49 µg/mL) | 2.5 (≈ 1.25 µg/mL) | 1.1 | 0.22 | 0.44 |
| Cc1c(CCC(=O)O)c(=O)oc2cc(OCc3nccc4ccccc34)ccc12 | > 100 | > 100 |  |  |  |  |  |
